Where a SMILES comes first, the peptide text is derived from it. [ ]: non-standard residue; d: D form. The star is where a group is joined. X1 = COc1ccc(C[C@@H](CN[C@@H](CCCNC(=N)N)C(=O)O)N*)cc1; Hyp = O=C(O)[C@@H]1C[C@@H](O)CN1; 2Thi = N[C@@H](Cc1cccs1)C(=O)O
How the values were obtained:
B2 bradykinin receptor [1] = biological target: T1, B2 bradykinin receptor (Homo sapiens, UniProt P30411); test: Binding affinity against human cloned Bradykinin receptor B2 expressed in CHO cells using [3H]-bradykinin as radioligand; assay type: cell-based
T1 sequence (P30411 whole entry): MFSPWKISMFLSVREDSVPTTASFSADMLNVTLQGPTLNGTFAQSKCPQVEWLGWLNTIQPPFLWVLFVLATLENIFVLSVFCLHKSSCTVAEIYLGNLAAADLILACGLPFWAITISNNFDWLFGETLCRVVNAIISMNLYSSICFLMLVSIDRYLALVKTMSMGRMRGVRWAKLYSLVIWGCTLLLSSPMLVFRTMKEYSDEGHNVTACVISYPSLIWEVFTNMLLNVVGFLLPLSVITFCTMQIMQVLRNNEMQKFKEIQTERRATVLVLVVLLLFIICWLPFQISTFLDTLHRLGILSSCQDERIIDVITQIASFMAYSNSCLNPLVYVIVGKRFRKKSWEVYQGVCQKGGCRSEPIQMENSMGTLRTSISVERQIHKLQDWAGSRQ
Method in brief: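 Membranes of stably transfected CHO cells (human or rat B2 receptor), prepared in 20 mM TES pH 6.8 with 1 mM 1,10-phenanthroline, 140 µg/mL bacitracin and 0.1% BSA, spun at 40 000g. Filtration on PEI-soaked GF/B filters.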

B1 bradykinin receptor = biological target: T2, B1 bradykinin receptor (Homo sapiens, UniProt P46663); test: Binding affinity against human cloned Bradykinin receptor B1 expressed in HEK 293 cells using [3H]des-Arg10-[Leu9]-kallidin as radioligand
T2 sequence (P46663 whole entry): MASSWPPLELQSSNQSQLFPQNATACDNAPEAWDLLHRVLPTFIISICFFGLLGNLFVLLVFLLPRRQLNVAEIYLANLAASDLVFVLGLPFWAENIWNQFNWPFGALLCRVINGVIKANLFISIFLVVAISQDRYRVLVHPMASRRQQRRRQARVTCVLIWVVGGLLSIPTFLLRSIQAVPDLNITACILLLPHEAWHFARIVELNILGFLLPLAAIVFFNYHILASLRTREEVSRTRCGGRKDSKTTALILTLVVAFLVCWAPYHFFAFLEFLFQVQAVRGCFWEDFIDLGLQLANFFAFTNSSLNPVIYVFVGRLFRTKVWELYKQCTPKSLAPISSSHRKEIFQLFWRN

B2 bradykinin receptor [2] = biological target: T3, B2 bradykinin receptor (Rattus norvegicus, UniProt P25023); test: Binding affinity against rat bradykinin B2 receptors expressed in CHO cells using [3H]bradykinin as radioligand; assay type: cell-based
T3 sequence (P25023 whole entry): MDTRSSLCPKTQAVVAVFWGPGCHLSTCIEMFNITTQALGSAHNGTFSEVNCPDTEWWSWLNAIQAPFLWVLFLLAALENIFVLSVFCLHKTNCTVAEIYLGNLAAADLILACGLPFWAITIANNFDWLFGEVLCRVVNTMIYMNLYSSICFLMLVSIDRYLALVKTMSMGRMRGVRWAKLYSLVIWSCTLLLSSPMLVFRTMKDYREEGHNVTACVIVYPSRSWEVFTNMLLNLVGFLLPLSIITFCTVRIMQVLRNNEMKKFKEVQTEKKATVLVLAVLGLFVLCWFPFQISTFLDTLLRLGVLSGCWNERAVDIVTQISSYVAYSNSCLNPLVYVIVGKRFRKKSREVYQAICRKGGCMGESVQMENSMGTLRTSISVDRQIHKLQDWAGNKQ
Method in brief: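 Membranes of stably transfected CHO cells (human or rat B2 receptor), prepared in 20 mM TES pH 6.8 with 1 mM 1,10-phenanthroline, 140 µg/mL bacitracin and 0.1% BSA, spun at 40 000g. […] Filtration on PEI-soaked GF/B filters. Ki, means ± SEM (n = 3 or 4).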

Homo sapiens [3] = species: Homo sapiens; test: Agonistic activity on human umbilical vein(HUV) in absence of inhibitors; assay type: functional
Method in brief: (§1)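 Human umbilical vein segments; cumulative concentration-response to agonist measured as contraction, run with or without protease inhibitors. Maximal contraction of each segment obtained after washout with U46619 (1 μM).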

Homo sapiens [4] = species: Homo sapiens; test: (§2) Agonistic activity on human umbilical vein(HUV) in presence of inhibitors; assay type: functional; method in brief: as §1
Rattus norvegicus [5] = species: Rattus norvegicus; test: Agonistic activity on rat uterus(RUT) in absence of inhibitors; assay type: functional
Method in brief: (§3)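 Uterus from female Sprague–Dawley rats (250-300 g) pretreated with diethylstilbestrol 0.1 mg/kg s.c. 18 h before CO2 kill. Tissue placed in Jalon solution (mM: NaCl 154, KCl 5.6, NaHCO3 1.7, MgCl2 1.4, glucose 5.5, CaCl2 0.3). One cumulative concentration-response curve per segment, run with or without protease inhibitors. Maximum per segment taken with angiotensin II (3 μM). Means ± SEM, n = 5; pD2.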

Rattus norvegicus [6] = species: Rattus norvegicus; test: (§4) Agonistic activity on rat uterus(RUT) in presence of inhibitors; assay type: functional; method in brief: as §3
Rattus norvegicus [7] = species: Rattus norvegicus; test: as §4; assay type: functional, organism-based; conditions: read-out: pA2 (converted); method in brief: as §3
Homo sapiens [8] = species: Homo sapiens; test: as §2; assay type: functional, organism-based; conditions: read-out: pA2 (converted); method in brief: as §1
B2 bradykinin receptor [9] = biological target: T3, B2 bradykinin receptor; test: Binding affinity against rat Bradykinin receptor B2 expressed in CHO cells using [3H]-bradykinin as radioligand; assay type: cell-based
Method in brief: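 Competition binding on membranes from stably transfected CHO cells. Cells were scraped into 20 mM TES pH 6.8 with 1 mM 1,10-phenanthroline, 140 µg/mL bacitracine and 0.1% BSA, and membranes were pelleted at 40 000g for 15 min. […] Bound label was collected by filtration on PEI-presoaked GF/B filters and counted by scintillation. n = 3 or 4.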

Molecule	Ki (B2 bradykinin receptor [1])	Ki (B1 bradykinin receptor)	pD2 (Homo sapiens [3])	pD2 (Homo sapiens [4])	also measured
NC(N)=NCCC[C@@H](N)C(=O)N[C@@H](CCCN=C(N)N)C(=O)N1CCC[C@H]1C(=O)N1CC(O)C[C@H]1C(=O)NCC(=O)N[C@@H](Cc1cccs1)C(=O)N[C@@H](CO)C(=O)N[C@@H]1CSc2ccccc2N(CC(=O)N[C@@H](CCCN=C(N)N)C(=O)O)C1=O (stereo partly specified)	0.7 nM	> 10000 nM	6.7	6.8	Ki (B2 bradykinin receptor [2]): 6 nM; pD2 (Rattus norvegicus [5]): 7.2; pD2 (Rattus norvegicus [6]): 7.5
NC(N)=NCCC[C@@H](N)C(=O)N[C@@H](CCCN=C(N)N)C(=O)N1CCC[C@H]1C(=O)N1C[C@H](O)C[C@H]1C(=O)NCC(=O)N[C@@H](Cc1cccs1)C(=O)N[C@@H](CO)C(=O)N1Cc2ccccc2C[C@@H]1C(=O)N1[C@H](C(=O)N[C@@H](CCCN=C(N)N)C(=O)O)C[C@@H]2CCCC[C@@H]21 [ICATIBANT]	–	–	–	–	Ki (B2 bradykinin receptor [2]): 0.077 nM; Kb (Rattus norvegicus [7]): 1.15 nM; Kb (Homo sapiens [8]): 6.61 nM
H-RPPGFSPFR-OH [BRADYKININ] [listing 1 of 2 here]	–	–	7.4	7.9	pD2 (Rattus norvegicus [5]): 7.33; pD2 (Rattus norvegicus [6]): 8.3
H-RPPGFSPFR-OH [BRADYKININ] [listing 2 of 2 here]	–	–	–	–	Ki (B2 bradykinin receptor [9]): 0.46 nM

The next lines start with results.

Ki (B2 bradykinin receptor [1])	Ki (B1 bradykinin receptor)	Molecule	pD2 (Homo sapiens [3])	pD2 (Homo sapiens [4])	also measured
162 nM	> 10000 nM	N=C(N)NCCC[C@@H](N)C(=O)N[C@@H](CCCNC(=N)N)C(=O)N1CCC[C@H]1C(=O)N1CC(O)C[C@H]1C(=O)NCC(=O)N[C@@H](Cc1cccs1)C(=O)N[C@@H](CO)C(=O)N[C@H]1CSc2ccccc2N(CC(=O)N[C@@H](CCCNC(=N)N)C(=O)O)C1=O (stereo partly specified)	–	–	–
–	> 10000 nM	N=C(N)NCCC[C@H](NC(=O)CN1C(=O)[C@H](NC(=O)[C@H](CO)NC(=O)[C@H](Cc2ccccc2)NC(=O)CNC(=O)[C@@H]2CCCN2C(=O)[C@@H]2CCCN2C(=O)[C@@H](N)CCCNC(=N)N)CSc2ccccc21)C(=O)O	–	–	–
19 nM	–	COc1ccc(C[C@@H](CN[C@@H](CCCNC(=N)N)C(=O)O)NC(=O)[C@@H]2CCCN2C(=O)[C@H](CO)NC(=O)[C@H](Cc2cccs2)NC(=O)CNC(=O)[C@@H]2C[C@@H](O)CN2C(=O)[C@@H]2CCCN2C(=O)[C@@H](N)CCCNC(=N)N)cc1 [LABRADIMIL] (H-RP[Hyp]G[2Thi]SP-X1)	6.9	7.1	–

— ChEMBL document CHEMBL1132435 (J Med Chem, 1999)
